Measured values from the array DNA melting data of Ke et al. (doi:10.1101/2024.01.08.574731).

Tests used:
[1] = folding enthalpy; higher = less favourable; fluorescence melt of hairpins on a sequencing array, two-state fit; conditions: sodium 0.088 M
Summary of the method: (§1)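 Cy3 signals were normalised both to pre-quench Cy3 and to control constructs. They came from library hairpins carrying annealed Cy3 and quencher oligos on a sequenced MiSeq flow cell, imaged in 50 mM Na-HEPES pH 8.0, 25 mM NaCl, in 2.5 °C steps up to 60 °C. Bootstrapped two-state fits gave melting temperature and folding enthalpy, and four replicates were combined by inverse variance. Fitted temperatures were then raised by 9.35 °C to match UV melts.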

[2] = melting temperature; fluorescence melt of hairpins on a sequencing array, two-state fit, raised by 9.35 °C to match UV melts; conditions: sodium 0.088 M
Summary of the method: as §1

Sequence	folding enthalpy [1] [kcal/mol]	Tm [2] [°C]
CGCAGCGGAAACGCAGCG (((.(((....))).)))	-29.9	68.5
CGCCACGGAAACGTGCG (((.(((....))))))	-24.7	54.4
CGCCACGGAAACGTTGCG (((.(((....))).)))	-33.4	51.1
CGCCCCGGAAACGGCGCG (((.(((....))).)))	-36.5	52.1
CGCCCGGAAACGGATGCG ((((((....)))..)))	-25	48.4
CGCCCGGAAACGGCAGCG ((((((....)))..)))	-30.7	48.7
CGCCCGGAAACGGCGCG ((((((....))).)))	-26.8	58.4
CGCCCGGAAACGGTGCG ((((((....))).)))	-31.7	57.9
CGCCTCGGAAACGAAGCG (((.(((....))).)))	-25.9	48.3
CGCCTGCGGAAACGCGCG (((..(((....))))))	-16.9	42.1
CGCGCGGAAACGCCTGCG ((((((....)))..)))	-17.2	46.8
CGCGCGGAAACGCTAGCG ((((((....)))..)))	-31	55.6
CGCGGAAAAACCGCG ((...........))	-29.7	65.7
CGCGGAACGGTCCGCG ((((((....))))))	-38.7	61.6
CGCGGAAGCTCCGCG ((((((...))))))	-26.3	68.8
CGCGGAATAGTCCGCG ((((((....))))))	-25.5	68.5
CGCGGAATGATCCGCG ((((((....))))))	-39.7	62.5
CGCGGAATGGTCCGCG ((((((....))))))	-30.2	69
CGCGGACAATTCCGCG ((((((....))))))	-30.5	62.2
CGCGGACCTTCCGCG ((((((...))))))	-28.5	69.2
CGCGGACGAATCCGCG ((((((....))))))	-33.2	68.5
CGCGGACGATCCGCG ((((((...))))))	-35.3	63.2
CGCGGACGCTCCGCG ((((((...))))))	-31.7	66.6

Sequence	folding enthalpy [1] [kcal/mol]	Tm [2] [°C]
CGCGGACTGTCCGCG ((((((...))))))	-42.3	64.7
CGCGGATAGTTCCGCG ((((((....))))))	-35.4	68.5
CGCGGATGATTCCGCG ((((((....))))))	-31.2	69.3
CGCGGATTGCTCCGCG ((((((....))))))	-48.8	64.9
CGCGGTCGGAAACGAGCG (((..(((....))))))	-15.1	56.1
CGCGTCGGAAACGAAGCG (((.(((....))).)))	-34	56.7
CGCTAGCGGAAACGCGCG (((..(((....))))))	-25.3	52.7
CGCTCCGGAAACGGCGCG (((.(((....))).)))	-39.5	56.9
CGCTCGGAAACGATTGCG ((((((....)))..)))	-25.4	39.8
CGCTTCGGAAACGAGGCG (((.(((....))).)))	-42.4	55.9
CGCTTTCGGAAACGAGCG (((..(((....))))))	-24.9	36.1
CGGACCGGAAACGGCCCG (((.(((....))).)))	-39.9	56.4
CGGACGGAAACGTCTCCG ((((((....)))..)))	-11.3	35.7
CGGACGGAAACGTGTCCG ((((((....)))..)))	-32.8	49.5
CGGAGCCGGAAACGGCCG (((..(((....))))))	-11.2	46.6
CGGCCACGGAAACGTCCG (((..(((....))))))	-10.4	33.6
CGGCCCGGAAACGGTCCG (((.(((....))).)))	-45.1	55.3
CGGCCGGAAACGGATCCG ((((((....)))..)))	-22	39.8
CGGCCGGAAACGGGCCCG ((((((....)))..)))	-9.66	46.8
CGGCCGGAAACGGGTCCG ((((((....)))..)))	-18.6	50.4
CGGCCGGAAACGGTCCCG ((((((....)))..)))	-13.1	41
CGGCCTCGGAAACGACCG (((..(((....))))))	-18.7	34.5
CGGCGCGGAAACGCACCG (((.(((....))).)))	-29.3	67.4

Sequence	folding enthalpy [1] [kcal/mol]	Tm [2] [°C]
CGGCGCGGAAACGCCCCG (((.(((....))).)))	-17.5	52
CGGCTTCGGAAACGACCG (((..(((....))))))	-18.2	37.9
CGGGAACGGAAACGTCCG (((..(((....))))))	-22.2	43.1
CGGGCACGGAAACGTCCG (((..(((....))))))	-19.9	38.9
CGGGCGGAAACGCATCCG ((((((....)))..)))	-15.9	44.3
CGGGGACGGAAACGTCCG (((..(((....))))))	-7.9	50.2
CGGGGGCGGAAACGCCCG (((..(((....))))))	-6.12	52.2
CGGGTACGGAAACGTCCG (((..(((....))))))	-20	40
CGGGTCGGAAACGAACCG (((.(((....))).)))	-42.8	59.6
CGGTAGCGGAAACGCCCG (((..(((....))))))	-23.4	48.7
CGGTCGCGGAAACGCCCG (((..(((....))))))	-20.9	47.1
CGGTCGGAAACGAACCG ((((((....))).)))	-33.3	51.6
CGGTCGGAAACGAATCCG ((((((....)))..)))	-25.8	37
CGGTCGGAAACGACCCG ((((((....))).)))	-10	51.5
CGGTCGGAAACGAGCCCG ((((((....)))..)))	-14	37.5
CGGTGCCGGAAACGGCCG (((..(((....))))))	-9.28	47.5
CGGTTCGGAAACGACCCG (((.(((....))).)))	-33	50
CGGTTCGGAAACGACCG (((.(((....))))))	-35.6	50.6
CGTAAGCGGAAACGCACG (((..(((....))))))	-22.6	41.8
CGTACCCGGAAACGGACG (((..(((....))))))	-12.3	31.8
CGTACGGAAACGTCACG ((((((....))).)))	-22.6	38.4
CGTACGGAAACGTGTACG ((((((....)))..)))	-25.2	41.5
CGTACGGAAACGTTCACG ((((((....)))..)))	-18.6	39

Sequence	folding enthalpy [1] [kcal/mol]	Tm [2] [°C]
CGTATCGGAAACGAAACG (((.(((....))).)))	-37.5	42.5
CGTCACGGAAACGTAACG (((.(((....))).)))	-43.1	41.6
CGTCACGGAAACGTCACG (((.(((....))).)))	-19.8	39.3
CGTCAGCGGAAACGCACG (((..(((....))))))	-15.4	40.6
CGTCCCGGAAACGGACG (((.(((....))))))	-27.7	53.2
CGTCCGGAAACGGAAACG ((((((....)))..)))	-20.9	40.5
CGTCCGGAAACGGAACG ((((((....))).)))	-24.9	49.9
CGTCCGGAAACGGACACG ((((((....)))..)))	-8.11	42.9
CGTCCGGAAACGGCCACG ((((((....)))..)))	-13	33.1
CGTCCGGAAACGGCTACG ((((((....)))..)))	-12.6	34
CGTCCGGAAACGGTACG ((((((....))).)))	-25.7	48.1
CGTCCGGAAACGGTCACG ((((((....)))..)))	-13.9	35.2
CGTCGGCGGAAACGCACG (((..(((....))))))	-18.3	46.1
CGTCTCCGGAAACGGACG (((..(((....))))))	-14.7	37.8
CGTCTCGGAAACGAACG (((.(((....))))))	-23.4	36.1
CGTCTCGGAAACGACACG (((.(((....))).)))	-31.2	35.5
CGTCTCGGAAACGATACG (((.(((....))).)))	-38	42.9
CGTCTGAAAAGACG (((((....)))))	-29.4	55.2
CGTGCCGGAAACGGGACG (((.(((....))).)))	-37.6	62.9
CGTGCGGAAACGCAGACG ((((((....)))..)))	-15.7	47.4
CGTGCGGAAACGCCCACG ((((((....)))..)))	-22.4	38.2
CGTGCGGAAACGCGCACG ((((((....)))..)))	-34.2	64
CGTGCGGAAACGCGGACG ((((((....)))..)))	-19.2	47
